In ChEMBL document CHEMBL5724801, “EUbOPEN Chemogenomics Library - Multiplex” (2024):
Values joined by “and” are separate entries in the source; they are usually repeats but may differ in a detail not shown here. Equal values may be shown once.

These compounds were tested on HEK-293T (assay: Multiplex assay against HEK293T). Settings: human, 12 h, 1 µM, compound concentration 1 uM.
Format: toxicity, cell-based
Outline: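 Per cents of healthy-nucleus cells form the tubulin, mitochondrial-mass and membrane-permeability phenotype values. Live cells were stained at seeding with Hoechst33342, BioTracker Green Microtubule Cytoskeleton Dye, MitoTracker Red and Annexin V Alexa Fluor 680. After compound addition they were imaged on a CQ1 microscope at 37°C and 5% CO2, and CellPathfinder machine-learning gating split them into Hoechst high-intensity objects or normal cells, normal cells into healthy, pyknosed or fragmented nuclei, and pyknosed cells into mitotic or apoptotic.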

SMILES	Population Apoptotic (%)	Population Fragmented Nuclei (%)	Population Healthy Nuclei (%)	Population Hoechst High Intensity Objects (%)	Population Membrane Permeable-Phenotype (%)	Population Mitochondria Different-Phenotype (%)	Population Mitotic Cells (%)	Population Normal (%)	Population Pyknosed Nuclei (%)	Population Tubulin-Different-Phenotype (%)
C[C@H](N)COC(=O)[C@@H](CCCCN)NC(=O)Cc1c(-c2ccc3ccccc3c2)[nH]c2c1ccc1ccccc12	22% and 51%	6% and 8%	82% and 74%	8	0%	37% and 65%	77% and 48%	91	10% and 16%	27% and 30%
COCCNc1nc2ccc(C#CC3(O)CCCCC3)cc2n1-c1ccnc(N)n1	9.87% and 12.26%	1.33% and 5.34%		0	1.82% and 0%		90.13% and 87.74%	100	40.32% and 80.92%	

Same assay, conditions: human, 12 h, 1 µM, compound concentration 1 uM

SMILES	Total Cell Count
C[C@H](N)COC(=O)[C@@H](CCCCN)NC(=O)Cc1c(-c2ccc3ccccc3c2)[nH]c2c1ccc1ccccc12	458 and 291
COCCNc1nc2ccc(C#CC3(O)CCCCC3)cc2n1-c1ccnc(N)n1	377 and 131

Same assay, conditions: human, 12 h, 10 µM, compound concentration 10 uM

SMILES	Population Apoptotic (%)	Population Fragmented Nuclei (%)	Population Healthy Nuclei (%)	Population Hoechst High Intensity Objects (%)	Population Membrane Permeable-Phenotype (%)	Population Mitochondria Different-Phenotype (%)	Population Mitotic Cells (%)	Population Normal (%)	Population Pyknosed Nuclei (%)	Population Tubulin-Different-Phenotype (%)
C[C@H](N)COC(=O)[C@@H](CCCCN)NC(=O)Cc1c(-c2ccc3ccccc3c2)[nH]c2c1ccc1ccccc12	41% and 61%	7% and 5%	78	11% and 7%	0	60% and 72%	58% and 38%	88% and 93%	14% and 16%	54% and 50%
COCCNc1nc2ccc(C#CC3(O)CCCCC3)cc2n1-c1ccnc(N)n1	17.15% and 7.53%	0.29% and 2.41%		0%	0		82.85% and 92.47%	100%	68.29% and 87.95%	29.09% and 56.25%

Same assay, conditions: human, 12 h, 10 µM, compound concentration 10 uM

SMILES	Total Cell Count
C[C@H](N)COC(=O)[C@@H](CCCCN)NC(=O)Cc1c(-c2ccc3ccccc3c2)[nH]c2c1ccc1ccccc12	435 and 343
COCCNc1nc2ccc(C#CC3(O)CCCCC3)cc2n1-c1ccnc(N)n1	350 and 166

Same assay, conditions: human, 24 h, 1 µM, compound concentration 1 uM

SMILES	Population Apoptotic (%)	Population Fragmented Nuclei (%)	Population Healthy Nuclei (%)	Population Hoechst High Intensity Objects (%)	Population Membrane Permeable-Phenotype (%)	Population Mitochondria Different-Phenotype (%)	Population Mitotic Cells (%)	Population Normal (%)	Population Pyknosed Nuclei (%)	Population Tubulin-Different-Phenotype (%)
C[C@H](N)COC(=O)[C@@H](CCCCN)NC(=O)Cc1c(-c2ccc3ccccc3c2)[nH]c2c1ccc1ccccc12	25% and 54%	9% and 7%	77% and 80%	4% and 7%	0% and 1%	24% and 47%	75% and 45%	95% and 92%	12%	19% and 25%
COCCNc1nc2ccc(C#CC3(O)CCCCC3)cc2n1-c1ccnc(N)n1	11.24% and 8.33%	1.68% and 2.99%	69.92% and 32.34%	0% and 0.6%	2.88% and 1.85%	12.5% and 16.67%	88.76% and 91.67%	100% and 99.4%	28.4% and 64.67%	6.49% and 5.56%

Same assay, conditions: human, 24 h, 1 µM, compound concentration 1 uM

SMILES	Total Cell Count
C[C@H](N)COC(=O)[C@@H](CCCCN)NC(=O)Cc1c(-c2ccc3ccccc3c2)[nH]c2c1ccc1ccccc12	638 and 352

Same assay, conditions: human, 24 h, 10 µM, compound concentration 10 uM

SMILES	Population Apoptotic (%)	Population Fragmented Nuclei (%)	Population Healthy Nuclei (%)	Population Hoechst High Intensity Objects (%)	Population Membrane Permeable-Phenotype (%)	Population Mitochondria Different-Phenotype (%)	Population Mitotic Cells (%)	Population Normal (%)	Population Pyknosed Nuclei (%)	Population Tubulin-Different-Phenotype (%)
C[C@H](N)COC(=O)[C@@H](CCCCN)NC(=O)Cc1c(-c2ccc3ccccc3c2)[nH]c2c1ccc1ccccc12	41% and 48%	6% and 9%	78% and 80%	6% and 7%	0%	57% and 54%	58% and 51%	93% and 92%	14% and 10%	45% and 42%
COCCNc1nc2ccc(C#CC3(O)CCCCC3)cc2n1-c1ccnc(N)n1	30% and 31.16%	0.22% and 1.23%		0.22% and 0%	1% and 0%	22.89% and 17.39%	70% and 68.84%	99.78% and 100%	55.31% and 84.66%	37.81% and 21.74%

Same assay, conditions: human, 24 h, 10 µM, compound concentration 10 uM

SMILES	Total Cell Count
C[C@H](N)COC(=O)[C@@H](CCCCN)NC(=O)Cc1c(-c2ccc3ccccc3c2)[nH]c2c1ccc1ccccc12	539 and 439
COCCNc1nc2ccc(C#CC3(O)CCCCC3)cc2n1-c1ccnc(N)n1	453 and 163

Same assay, conditions: human, 48 h, 1 µM, compound concentration 1 uM

SMILES	Population Apoptotic (%)	Population Fragmented Nuclei (%)	Population Healthy Nuclei (%)	Population Hoechst High Intensity Objects (%)	Population Membrane Permeable-Phenotype (%)	Population Mitochondria Different-Phenotype (%)	Population Mitotic Cells (%)	Population Normal (%)	Population Pyknosed Nuclei (%)	Population Tubulin-Different-Phenotype (%)
C[C@H](N)COC(=O)[C@@H](CCCCN)NC(=O)Cc1c(-c2ccc3ccccc3c2)[nH]c2c1ccc1ccccc12	15% and 37%	13% and 11%	78% and 79%	4%	2% and 0%	16% and 29%	84% and 62%	95%	7% and 9%	13% and 17%
COCCNc1nc2ccc(C#CC3(O)CCCCC3)cc2n1-c1ccnc(N)n1	6.04% and 14.1%	1.77% and 1.97%	86.69% and 67.32%	0.06% and 0%	6.87% and 2.34%	9.94% and 24.56%	93.96% and 85.9%	99.94% and 100%	11.53% and 30.71%	

Same assay, conditions: human, 48 h, 1 µM, compound concentration 1 uM

SMILES	Total Cell Count
C[C@H](N)COC(=O)[C@@H](CCCCN)NC(=O)Cc1c(-c2ccc3ccccc3c2)[nH]c2c1ccc1ccccc12	963 and 540

Same assay, conditions: human, 48 h, 10 µM, compound concentration 10 uM

SMILES	Population Apoptotic (%)	Population Fragmented Nuclei (%)	Population Healthy Nuclei (%)	Population Hoechst High Intensity Objects (%)	Population Membrane Permeable-Phenotype (%)	Population Mitochondria Different-Phenotype (%)	Population Mitotic Cells (%)	Population Normal (%)	Population Pyknosed Nuclei (%)	Population Tubulin-Different-Phenotype (%)
C[C@H](N)COC(=O)[C@@H](CCCCN)NC(=O)Cc1c(-c2ccc3ccccc3c2)[nH]c2c1ccc1ccccc12	27% and 32%	13% and 14%	78% and 79%	6% and 4%	0%	44% and 43%	72% and 67%	93% and 95%	7% and 6%	33% and 35%
COCCNc1nc2ccc(C#CC3(O)CCCCC3)cc2n1-c1ccnc(N)n1	18.78% and 26.09%	0.76% and 2.91%	68.15% and 30.1%	0.25% and 0%	2.79% and 1.61%	59.96% and 58.06%	81.22% and 73.91%	99.75% and 100%	31.09% and 66.99%	

Same assay, conditions: human, 48 h, 10 µM, compound concentration 10 uM

SMILES	Total Cell Count
C[C@H](N)COC(=O)[C@@H](CCCCN)NC(=O)Cc1c(-c2ccc3ccccc3c2)[nH]c2c1ccc1ccccc12	781 and 681
